In the EternaBench riboswitch data:

System: MS2 coat protein
Experiment: apparent Kd, MS2 coat protein; higher = weaker binding; RNA-MaP array
How it was run: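 The designed RNAs, transcribed from sequenced DNA templates on an Illumina sequencing chip, were incubated with fluorescently labeled MS2 coat protein at room temperature. Protein ranged from 1.5 nM to 3 μM, with 0.8–1.5 h incubation at the lowest and 10–20 min at the highest concentrations, in Tris-HCl pH 7.5 buffer with KCl, MgCl2, BSA, DTT, tRNA and Tween20, with or without input ligand. The median of per-cluster binding-curve fits gives the apparent Kd, and designs measured on fewer than 10 clusters were excluded.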

[1] = designed as: OFF switch for flavin mononucleotide, no ligand
[2] = ligand present: flavin mononucleotide, designed as: OFF switch for flavin mononucleotide
[3] = designed as: ON switch for flavin mononucleotide, no ligand
[4] = ligand present: flavin mononucleotide, designed as: ON switch for flavin mononucleotide
[5] = ligand present: theophylline, designed as: OFF switch for theophylline
[6] = designed as: OFF switch for tryptophan, no ligand
[7] = ligand present: tryptophan, designed as: OFF switch for tryptophan
[8] = designed as: ON switch for theophylline, no ligand
[9] = ligand present: theophylline, designed as: ON switch for theophylline

## CCCAGGAUUCAAGGAUAUCGCAAUGAACAUGAGGAUCACCCAUGUUUCUACCCCUCAGCGCACGGCGAGAAGGUGACUUUAGCG
[1]
  apparent Kd: 0.0129 µM
[2]
  apparent Kd: 0.0123 µM

## CCGAUAAUCAAACAUGAGGAUCACCCAUGUUCUGGACGGUUCGAGGAUAUGGCACAAGGUAUCUUCCAGAAGGCGAGCCGGUGA
[3]
  apparent Kd: 0.00804 µM
[4]
  apparent Kd: 0.00598 µM

## CCGGCGCGAUUAUGGGUUUGCUUUUACGAUACCAGCCGCGUUCCGGGCCCUUGGCAGCGUGUAACAUGAGGAUCACCCAUGUUCA
[5]
  apparent Kd: 0.0132 µM

## CCUUUAGAUGUGAGGAUAUGUACUUGACUUUCAUGACAGAAGGCACAUGAGGAUCACCCAUGUAGUGUCAUUGG
[1]
  apparent Kd: 0.0104 µM
[2]
  apparent Kd: 0.0364 µM

## CGAACUAGCUAGAAGGAACAGGCGACUAAAGUGUUAGGAUAUAGGCGUAUGUGCAGACAUGAGGAUCACCCAUGUGUCGAAUUU
[1]
  apparent Kd: 0.0178 µM
[2]
  apparent Kd: 0.0147 µM

## CGACAGCACAUAGGAUAUCAGCAAGAACUAACAUGAGGAUCACCCAUGUAUGGAUGAACAUAAAAUGAGAAGGAAGGCGAAUUA
[3]
  apparent Kd: 0.0222 µM
[4]
  apparent Kd: 0.0179 µM

## CGACGAUCAGAAGGAUAUUAAAUCGUCAAUCUCGUGACAUGAGGAUCACCCAUGUAGCCCGUGGUUAAGAAGGUCUUGGUUGUG
[1]
  apparent Kd: 0.0924 µM
[2]
  apparent Kd: 0.058 µM

## CGAGUCUUAUAGAAGGUAGACAUGAGGAUCACCCAUGUACUGGCAACGAAUAGUCGUAGUACACCUAAGGAUAUAUGGGAUGAG
[3]
  apparent Kd: 0.0747 µM
[4]
  apparent Kd: 0.0523 µM

## CGAUUACAUGAGGAUCACCCAUGUCAGGAUAUAAUUUGCACAGCCGGGCAGGCCGUGGUUAGAAGGGACGUACA
[1]
  apparent Kd: 0.00909 µM
[2]
  apparent Kd: 0.00875 µM

## CGCCCGUACUCAGGAUAUCGAAGUACGAGCCAAAUUAUGUCGGACAUGAGGAUCACCCAUGUGGGCGAGAAGGGAGAACGUGCG
[1]
  apparent Kd: 0.0294 µM
[2]
  apparent Kd: 0.0164 µM

## CGCCCUAAAGAUAAGGAUAUUCAGUUAGUAACAUGAGGAUCACCCAUGUGCACAUUUCACUUGAUGAAGAAGGUAUCUGGAACAUU
[3]
  apparent Kd: 0.00827 µM
[4]
  apparent Kd: 0.0061 µM

## CGCCUACAGGUGUACUAUUGUGGUGAAGAUACCAGAUAGCCCAAUAUCCCUUGGCAGCUUCAGACAUGAGGAUCACCCAUGUAUC
Designed as: OFF switch for theophylline, no ligand
  apparent Kd: 0.0155 µM
[5]
  apparent Kd: 0.0276 µM

## CGGCAGAAAGUGAGGAUAUCGGUUGUAUGAGGAGACGAGAAGGCACAUGAGGAUCACCCAUGUUAGUAGUCCAC
[1]
  apparent Kd: 0.00954 µM
[2]
  apparent Kd: 0.0088 µM

## CGGGUAACCGAGAAGGACUUAAGACUACGUUAAGUAGGAUAUCGAUUUGUUACAUGAGGAUCACCCAUGUCUGGUCUUGACCGC
[1]
  apparent Kd: 0.00866 µM
[2]
  apparent Kd: 0.00967 µM

## CGUAUACAUGAGGAUCACCCAUGUACUCCCGUGUAAGGCGAGAAGGAUAUGUUCCCGGCUACUUAACAGAAGGUCUUGGCGCUU
[1]
  apparent Kd: 0.0149 µM
[2]
  apparent Kd: 0.0112 µM

## CGUGAUCGCAGAAAGGAUAUUUGGCCUGUAACAUGAGGAUCACCCAUGUUCAAAUGUGACUUACUAAAGAAGGUUCGAAGAUCCAA
[3]
  apparent Kd: 0.00723 µM
[4]
  apparent Kd: 0.00711 µM

## CUCGUGUUAGGAUAUGACGUCCCGCGCUCCGUUAACUAAUUUCAGAAGGAACAUGAGGAUCACCCAUGUUGGUG
[1]
  apparent Kd: 0.15 µM
[2]
  apparent Kd: 0.0597 µM

## CUCGUUUAAGAGGAUAUUUCGUCCGCUCUCGGGAAAGAAGGCUUGACAUGAGGAUCACCCAUGUAUACGUUGGA
[1]
  apparent Kd: 0.00946 µM
[2]
  apparent Kd: 0.0139 µM

## CUUCUUCGUGCAGGAUAUAAGGGAACACGAUGACAUGAGGAUCACCCAUGUUCUAUAAGCAGGCUUUAGAAGGGCAUUUUGGAU
[3]
  apparent Kd: 0.0271 µM
[4]
  apparent Kd: 0.0201 µM

## GAACAAUGCCUAGGAUAUCUUACGAUUGAAAACAGAGAAGGAGGGACCGAACAUGAGGAUCACCCAUGUAGAUGUGGGACGUGG
[1]
  apparent Kd: 0.0772 µM
[2]
  apparent Kd: 0.0845 µM

## GAACCCAAGGUGAGGAUAUUCGAAGCAACAAAAGGGAAGAAGGCACAUGAGGAUCACCCAUGUAAGAAAGAUAA
[1]
  apparent Kd: 0.00835 µM
[2]
  apparent Kd: 0.00952 µM

## GACAUAUGCUAUGCGCAGGCUACCCUCAGCCGAGGACCGGUACGGCCGCCACUCGUACUACCACAUGAGGAUCACCCAUGUUAUC
[6]
  apparent Kd: 0.0172 µM
[7]
  apparent Kd: 0.0182 µM

## GACAUGGGACAGAAGGCGCGUCACAUUUUUAUGCGAGGAUAUGUCACUACAUGAGGAUCACCCAUGUGAGUUGGGAUCUCGAAA
[1]
  apparent Kd: 0.0265 µM
[2]
  apparent Kd: 0.0641 µM

## GACGAACAUGAGGAUCACCCAUGUUAACCGAUCACCACGUUCAGAAGGAGGGACAUAACGAGCACCUAGGAUAUGACCAAACAC
[3]
  apparent Kd: 0.0242 µM
[4]
  apparent Kd: 0.0141 µM

## GACUACAUAGUCAGGAUAUGUGAUUAAUAAUAUCAACAGAAGGGACAUGAGGAUCACCCAUGUGUGCGAGUGGA
[1]
  apparent Kd: 0.0145 µM
[2]
  apparent Kd: 0.0332 µM

## GAUCUCCGCGAGAAGGCUGAGCGGUCACUAGCCAGAGGAUAUCGUCACGCGCAGGGAAAACAUGAGGAUCACCCAUGUGUAAGU
[1]
  apparent Kd: 0.0107 µM
[2]
  apparent Kd: 0.0106 µM

## GAUGCACAUGAGGAUCACCCAUGUCCUGAUACCAGAACGCGACUUUUCCCUUGGCAGCAGAAUUCACUUUUUUACAUUCAUACUG
[8]
  apparent Kd: 0.0221 µM
[9]
  apparent Kd: 0.0229 µM

## GCAAUUUGACGAGGAUAUGGUCUAUUUUUUUACCCAGAAGGCGUCGCCCACAUGAGGAUCACCCAUGUUCAUGGAUAGGAAAUA
[1]
  apparent Kd: 0.0119 µM

## GCACUUAUAGCAGGAUAUCUUUAAACACCGAAAGGUAGCGGUACAUGAGGAUCACCCAUGUCAACAGAGAAGGGCUCAUAGUCU
[3]
  apparent Kd: 0.0111 µM
[4]
  apparent Kd: 0.00863 µM

## GCAGGACAUGAGGAUCACCCAUGUGAUACUAUGACAGGAUAUGAUUGAAAACUUACUAGAACAGAAGGGUCGUGUA
[3]
  apparent Kd: 0.0943 µM
[4]
  apparent Kd: 0.0345 µM

## GCAUAGUAAAAUGAUACCAGAGUCAAAACAGACAUGAGGAUCACCCAUGUGCAUAUACAACUCCCUUGGCAGCAUUAAAACGGGA
[8]
  apparent Kd: 0.0171 µM
[9]
  apparent Kd: 0.013 µM

## GCAUUAACAAAGGAUAUGCAUUUCGUCAAUGUAGCAGAAGGUUGUACAUGAGGAUCACCCAUGUGUGAUCGAAC
[1]
  apparent Kd: 0.026 µM
[2]
  apparent Kd: 0.0566 µM

## GCCAAGCAGGGAGGAUAUACAGGCAAUAAGUGAUUAGAAGAACAAAACAUGAGGAUCACCCAUGUGAAGAAGGCCCAUUCGGAA
[1]
  apparent Kd: 0.0121 µM
[2]
  apparent Kd: 0.0109 µM

## GCCAAGCUCUAAGGAUAUGUUCACACCGGUGAGACAGAAGGUAGUAGUGUACUGCACAUGAGGAUCACCCAUGUAAACGGAUAA
[3]
  apparent Kd: 0.0642 µM
[4]
  apparent Kd: 0.0149 µM

## GCCACGCUAGAAGGAUAUUUGCCAUAAGUACGGAAAGAAGGUCUCGCCGGAUCGAACAUGAGGAUCACCCAUGUGUGGGUCAGA
[3]
  apparent Kd: 0.0438 µM
[4]
  apparent Kd: 0.026 µM

## GCCGCCGGUGCUUCAUUCCCUGAGCGACGGCGAGGACCGGUACGGCCGCCACUCGGCUCGGUACAUGAGGAUCACCCAUGUCUUU
[6]
  apparent Kd: 0.0447 µM
[7]
  apparent Kd: 0.0546 µM

## GCGACACUCACGGCCGCCACUGAUUAGCCCAGUAUGGAGCCCACACAUGAGGAUCACCCAUGUCACAGGACCGGGUGGGUCUAUU
Designed as: ON switch for tryptophan, no ligand
  apparent Kd: 0.0258 µM
Ligand present: tryptophan, designed as: ON switch for tryptophan
  apparent Kd: 0.0268 µM

## GCGAGGAGGCAGAAGGACUAAAACACGCUACAAGUAGGAUAUGCAUCCUGCACACAUGAGGAUCACCCAUGUAGAUCCUAUCGC
[1]
  apparent Kd: 0.078 µM
[2]
  apparent Kd: 0.151 µM

## GCGGUACAUGAGGAUCACCCAUGUGAUUUAACAGGUUUCAUCAGAAGGACUCACGGUUUGCGACAGUAGGAUAUGAAGGGUAAG
[3]
  apparent Kd: 0.0346 µM
[4]
  apparent Kd: 0.0246 µM

## GCUAAUCCAGGAGGAUAUAGGUUCUUUUCUACACAUGAGGAUCACCCAUGUGCAUCCCGGCGUACCUAGAAGGCCUGUCUAAAA
[3]
  apparent Kd: 0.026 µM
[4]
  apparent Kd: 0.0155 µM

## GCUCGAGGGCAAGGAUAUAGGGAGAAACAACGCCUAGAAGGUGCACACAUGAGGAUCACCCAUGUUUCUCUAUGACGGAUCAUC
[1]
  apparent Kd: 0.0181 µM
[2]
  apparent Kd: 0.0173 µM
